Reference: ChEMBL document CHEMBL1811767, “Quinoxalin-2(1H)-one derivatives as inhibitors against hepatitis C virus” (J Med Chem, 2011)
Calls of active or inactive are those of the source. No cut-off for these calls is given here.

Key:
Hepatitis C virus [1] = experiment: Antiviral activity against Hepatitis C virus infected in human Huh7ET cells assessed as inhibition of dicistronic viral RNA replication after 72 hrs by luciferase reporter gene assay; assay type: functional, organism-based, Hepacivirus hominis; settings: Huh-7, 72 h
Method in brief: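 HCV replicon Huh 7 ET cells seeded 5000/well in DMEM without G418 overnight; compounds dissolved in DMSO, diluted in DMEM, dose-response. After 72 h, replicon-derived luciferase read by Steady-Glo. Mean of four replicates; EC50 = concentration inhibiting HCV RNA replication by 50%.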

[2] = Cytotoxicity against human Huh7ET cells by CytoTox-one cell proliferation assay; assay type: cell-based; settings: Huh-7
Method in brief: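 Parallel plate of replicon Huh 7 ET cells (5000/well, DMEM without G418), compounds from DMSO stocks diluted in DMEM, 72 h. Viability by tetrazolium-based CytoTox-1 proliferation assay. Mean of four replicates; IC50 = concentration decreasing cell viability by 50%.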

Hepacivirus hominis [3] = experiment: Inhibition of Hepatitis C virus protease
[4] = Selectivity index, ratio of IC50 for human Huh7ET cells to EC50 for Hepatitis C virus; assay type: toxicity, cell-based, Huh-7; settings: read-out: Ratio IC50/EC50
Method in brief: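 SI taken as IC50 (CytoTox-1 viability, Huh 7 ET replicon cells, 72 h) divided by EC50 (replicon luciferase, same cells and exposure); each from four-replicate averages.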

Hepacivirus hominis [5] = experiment: Inhibition of Hepatitis C virus NS5B polymerase
[6] = Cytotoxicity against human Huh7ET cells at 20 uM by CytoTox-one cell proliferation assay; assay type: cell-based; settings: huh-7, 20 µM
Method in brief: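 Huh 7 ET replicon cells exposed to single 20 μM for 72 h in primary screen; viability by tetrazolium-based CytoTox-1 assay, reported as percent relative to control cells.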

Hepatitis C virus [7] = experiment: Antiviral activity against Hepatitis C virus infected in human Huh7ET cells assessed as inhibition of dicistronic viral RNA replication at 20 uM after 72 hrs by luciferase reporter gene assay; assay type: functional, Hepacivirus hominis, Huh-7; parameters: scale not given: the % may be the effect or the level left
Method in brief: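 Primary screen at single 20 μM in replicon Huh 7 ET cells (5000/well, DMEM without G418, overnight seeding). After 72 h exposure, replicon luciferase measured with Steady-Glo. Value expressed as percent inhibition relative to control cells.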

EC50 (Hepatitis C virus [1]) [nM]	inhibition (Hepacivirus hominis [3])	inhibition (Hepacivirus hominis [5])	Structure (SMILES)	IC50 [2] [µM]	selectivity ratio [4]	Cell viability relative to control [6] [%]	Activity (Hepatitis C virus [7]) [%]
1670	inactive	inactive	CN(c1cc2ncc(=O)[nH]c2cc1Nc1nc(-c2ccccc2)cs1)C1CCCCC1	62.5	37.4	–	–
–	–	–	O=c1cnc2cc(N3CCN(c4ccc(F)cc4)CC3)c(Nc3nc(-c4ccccc4)cs3)cc2[nH]1	–	–	84.3	35
